Source: PubChem BioAssay (Broad Institute)
Wnt bcat act: Wnt/beta-catenin pathway activation; Wnt/beta-catenin reporter cell assay, activator, plate reader; activation, % at 9.35 µM; hit rate 1.2% among 300,000; AID 743398; in the data active = activation above about 30%, passing the limit was not always enough; inconclusive = no clear call, values can overlap the other calls;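 note: 0% = neutral control wells and 100% = positive control wells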
SR-BI HDL uptake: inhibitors of mouse SR-BI mediated HDL lipid uptake; hit rate 0.96% among 320,000; ldlA[mSR-BI] CHO cells, DiI-HDL uptake fluorescence, 3 h; AID 488896; Q61009; inhibition, % at 12.5 µM;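 active = mean replicate inhibition of at least 70% and a set share of replicates each scoring 70 or more; inconclusive = meets just one of the two criteria; inactive = fails both criteria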;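 note: 0% = median of neutral control wells and 100% = median of positive control wells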
Target sequence (Q61009 whole entry, looked up): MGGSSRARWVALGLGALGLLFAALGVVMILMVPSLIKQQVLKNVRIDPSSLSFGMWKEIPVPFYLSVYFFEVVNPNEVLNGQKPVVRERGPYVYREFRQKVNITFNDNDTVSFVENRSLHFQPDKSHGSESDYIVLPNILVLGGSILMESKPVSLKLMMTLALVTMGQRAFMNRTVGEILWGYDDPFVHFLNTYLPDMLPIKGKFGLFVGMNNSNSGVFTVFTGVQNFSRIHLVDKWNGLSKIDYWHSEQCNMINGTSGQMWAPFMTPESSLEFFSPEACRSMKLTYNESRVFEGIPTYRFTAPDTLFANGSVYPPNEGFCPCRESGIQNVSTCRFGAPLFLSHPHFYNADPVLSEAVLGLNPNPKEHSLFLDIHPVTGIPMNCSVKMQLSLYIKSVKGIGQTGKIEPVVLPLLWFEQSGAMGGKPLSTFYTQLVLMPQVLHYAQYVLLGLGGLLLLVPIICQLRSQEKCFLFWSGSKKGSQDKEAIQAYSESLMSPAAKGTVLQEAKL
SR-BI uptake up: enhances SR-BI lipid uptake from DiI-HDL. CHO ldlA[mSR-BI] cells, DiI-HDL uptake fluorescence, 3 h; 100 = double the neutral-control signal. activation, % at 12.5 µM. hit rate 0.096% among 320,000;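 active = mean replicate activation of at least 60% and every replicate at or above 60%; inconclusive = mean or all-replicate condition met, but not both; inactive = mean below 60% and not all replicates reaching 60%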;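 note: 0% = median plate neutral-control signal and 100% = twice that signal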
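material = CHO ldlA[mSR-BI] cells | medium = Ham's F12 with 0.5% BSA, HEPES 25 mM, pH 7.4 | reagent = fluorescent DiI-HDL, 10 µg/mL final | compound dosing = single-point compound dose | incubation = 3 h, 37 °C | measured by = bottom-read fluorescence, 550/595 nm | measure = HDL uptake via cellular fluorescence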
HSF1 activator: increases HSF-1 driven luciferase reporter signal; hit rate 1.7% among 300,000; activation, % at 9 µM; AID 504408; NIH3T3-HGL HSF-1 luciferase reporter, MG132, 8 h; 100% = twice DMSO control signal;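 active = mean replicate activation of at least 50% with a set share of replicates each reaching 50%; inconclusive = only one of those two conditions met; inactive = mean below 50% and too few replicates reaching it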;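 note: 0% = median of the neutral control wells and 100% = twice that signal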
MITF TRPM1 HTS: activators of MITF-driven TRPM1 promoter activity in SK-MEL-5 cells | SK-MEL-5 TRPM1-promoter luciferase, 24 h; % of positive control, neutral wells = 0 | activation, % at 12.5 µM | hit rate 0.75% among 300,000 | AID 588334;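 active = mean activation of at least 80% with every replicate also reaching 80%; inconclusive = mean reaches 80% but some replicate falls short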;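 note: 0% = neutral control wells and 100% = parthenolide positive control wells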
Active calls of the source: *; ? = inconclusive; · = not tested or not shown. In the library only some 3.6% were active in any assay of this set; here they are far more common.

SMILES | Wnt bcat act | SR-BI HDL uptake | SR-BI uptake up | HSF1 activator | MITF TRPM1 HTS
Cc1cc(Cl)ccc1C(O)c1ncc(-c2ccc(C(F)(F)F)cc2)[nH]1 (configuration not stated) | -2 | · | · | · | ·
O=C(Nc1ccc(Cl)cc1)Nc1ccc(S(=O)(=O)Nc2ncccn2)cc1 | -2 | -7 | 7 | 5 | 0
OC(c1ccc(-c2ccccc2)cc1)c1ncc(-c2ccccc2)[nH]1 (configuration not stated) | -1 | · | · | · | ·
CC1CCN(C(=O)c2cc3c(ccc4ccccc43)o2)CC1 | 33* | -16 | 16 | -7 | 29
CCN(c1ccccc1)S(=O)(=O)c1ccc(Cl)c(NC(=O)COC(=O)c2cccc(OC)c2O)c1 | -2 | 14 | -14 | 59* | 16
O=C(Nc1cc(Cl)ccc1Cl)P(=O)(O)c1ccccc1 | -7 | -9 | 9 | · | 2
O=C(Nc1ccccc1)N1CC=C(c2ccccc2)CC1 | · | · | · | 33 | ·
Nc1nnc(COc2ccc(Br)cc2Br)s1 | 11 | -6 | 6 | 92* | 70
O=C1C=C(NCc2ccccc2)c2ccccc2C1=O | 13 | 10 | -10 | 70* | -104
Cc1ccc(N2NC(C)(c3cccs3)NC2=S)cc1 (configuration not stated) | 12 | -11 | 11 | -1 | 92*
O=C(/C=C/c1ccc([N+](=O)[O-])s1)N1CCCC1 | 2 | -3 | 3 | 34 | -84
COc1ccc(C(=O)N/C(=C/c2cccs2)c2nc3ccccc3[nH]2)cc1OC | · | -1 | 1 | 3 | 7
COc1ccc(-c2nc3cc(C)ccn3c2NCc2ccc3c(c2)OCO3)cc1 | 14 | 41 | -41 | 55* | 33
CC(=O)NC(c1cccc(F)c1)c1nc(-c2ccoc2)cs1 (configuration not stated) | -1 | · | · | · | ·
C(=N\N1CCN(c2ccccn2)CC1)/c1cccc2ccccc12 | 8 | 11 | -11 | 8 | ·
Cc1nc(N)sc1C(=O)Nc1ccccc1 | 1 | 19 | -19 | 18 | ·
COc1ccc(C(=O)Nc2ccc3c(c2)OCCO3)cc1[N+](=O)[O-] | -1 | 58 | -58 | -2 | 43
O=[N+]([O-])c1ccc(-c2ccc(S(=O)(=O)N3CCOCC3)cc2)cc1 | 6 | 80* | -80 | 1 | 6
O=c1[nH]c(=O)n(C(c2ccccc2)(c2ccccc2)c2ccccc2)cc1N(CCO)CCO | -2 | 1 | -1 | · | 2
CC(=O)NCc1ccc(OCCCN2CCC(C(O)(c3ccccc3)c3ccccc3)CC2)cc1 | -4 | · | · | · | ·
CC(C)CC(N)c1csc(NC(=O)C(c2ccccc2)c2ccccc2)n1 (configuration not stated) | -4 | · | · | · | ·
COc1ccc(C(=O)Nc2ccc(C)c(S(=O)(=O)N3CCCCCC3)c2)cc1 | -2 | 81* | -81 | -4 | -27
CCOc1ccc(NC(=O)CN2CCN(CC(=O)Nc3ccccc3OC)CC2)cc1 | 0 | 78* | -78 | 27 | -1
C=CC[n+]1c(-c2ccc(OC)cc2)csc1NNC(=O)Nc1ccccc1 | 10 | 16 | -16 | 54* | -9
Cc1cc(C)cc(C(=O)Nc2cccnc2Cl)c1 | 0 | 21 | -21 | 14 | -1
SMILES | Wnt bcat act | SR-BI HDL uptake | SR-BI uptake up | HSF1 activator | MITF TRPM1 HTS
COc1c(F)c(F)c(C(=O)Nc2ccc(NC(=O)c3ccco3)cc2)c(F)c1F | 0 | 74* | -74 | 21 | 6
COC(=O)C1C(=O)c2c([nH]c(C(=O)OC3CCCC3)c2C)CC1C (configuration not stated) | · | 19 | -19 | 16 | 107*
Cc1cccc(NC(=S)NNC(=O)c2sccc2C)c1 | · | -7 | 7 | 57* | 21
Clc1cccc(/C=N\Nc2nccs2)c1 | 14 | 15 | -15 | 143* | 44
COC(=O)c1cc2c(ccn2-c2ccc(F)cc2)n1CC(=O)N1CCN(C(=O)c2ccco2)CC1 | · | ? | -71 | · | 1
COc1cc2c(cc1OC)C(=Cc1ccc(N(C)C)cc1)C=C2 | -2 | 76* | -76 | · | 61
Cc1ccccc1OCCCC(=O)Nc1nccs1 | · | 7 | -7 | 23 | 11
Cc1cc(C)c2nc(NNC(=O)c3ccc(S(=O)(=O)N4CCc5ccccc5C4)cc3)sc2c1 | 11 | 133* | -133 | -37 | -75
O=[N+]([O-])c1ccc(C=CC=Cc2ccccc2)cc1 | 0 | · | · | · | ·
O=C1NC(=O)C2(CCCc3c([N+](=O)[O-])cccc32)N1 (configuration not stated) | -1 | · | · | · | ·
COc1cc(OC)cc(C(=O)N[C@H](C(=O)Nc2nc(-c3ccc(OC)c(OC)c3)cs2)C(C)C)c1 | 0 | · | · | 0 | 1
O=C(NC1CCCC1)c1cc(-c2ccc(Cl)cc2)on1 | 30* | 23 | -23 | 33 | 132*
S=c1[nH]nc(-c2cccc(Cl)c2)n1/N=C/c1ccc(-c2ccccc2Br)o1 | -3 | · | · | 0 | -9
COCCNc1nc(Nc2ccc(C(=O)OC)cc2)c2sccc2n1 | 1 | · | · | · | ·
CC(=O)n1cc(N(C(=O)CCl)c2ccccc2)c2ccccc21 | 1 | -9 | 9 | -52 | ·
COC(=O)c1ccc(CSc2nc3c(c(=O)[nH]2)CCC3)cc1 | 2 | · | · | · | ·
CCOC(=O)c1c(NC(=O)CSc2nc3cc(Cl)ccc3c(=O)n2Cc2ccco2)sc(C(=O)N(C)C)c1C | -17 | -10 | 10 | 146* | -6
CC1(C)CC2(CC(c3ccccc3)c3ccc(O)cc3O2)NC(=S)N1 (configuration not stated) | -2 | 72* | -72 | -1 | -21
O=C(C1CC1)N1CCN(c2nc3ccccc3s2)CC1 | 31* | -1 | 1 | 34 | 87*
S=C(NC1CCCCC1)NC1CC2C=CC1C2 (configuration not stated) | 3 | -2 | 2 | 85* | ·
COc1ccc(-c2cc(C(=O)Nc3cccnc3)no2)cc1OC | 29 | 18 | -18 | 19 | 87*
O=[N+]([O-])c1cc(S(=O)(=O)Nc2ccc(Cl)cc2)ccc1N/N=C/c1ccncc1 | -6 | 72* | -72 | -2 | 6
COc1cc(C(=O)Nc2nnc(C3CC3)s2)ccc1OCc1c(C)noc1C | 1 | 88* | -88 | 8 | -2
O=C(CCNS(=O)(=O)c1ccc2ccccc2c1)NCCOc1ccccc1 | 2 | 8 | -8 | · | -13
CSc1nsc2nc(=O)c(/C=C3\C(C)=Nc4ccc(C)cc43)c(N)n12 | 2 | 26 | -26 | 33 | -1
COc1ccc(OC)c(C2=NOC(C(=O)N3CCN(c4ccccc4)CC3)C2)c1 (configuration not stated) | -4 | 71* | -71 | 9 | 6
Cc1cc(Sc2nnc(N)s2)c2ccccc2n1 | -9 | 9 | -9 | 136* | ·
CCOC(=O)c1cc(NC(=O)c2cnccn2)cc(C(=O)OCC)c1 | · | 10 | -10 | 9 | 0
